Experimental data taken from paper PMC3501270 (Bioorganic & medicinal chemistry, 2012).

Experiments:
[1] = target: Smo-D473H mutant receptor (Homo sapiens, UniProt Q99835, D473H); type: binding; conditions: for displacement of [3H]-cyclopamine from Smo-D473H: U2OS cells overexpressing Smo-D473H, competitor up to 10 µM
[2] = target: wild-type Smo (Homo sapiens, UniProt Q99835); type: binding; conditions: 25 nM [3H]-cyclopamine; competitor 0 – 10 µM
[3] = Storage stability in solution; type: physicochemical; conditions: room temperature, DMSO or methanolic solution, 1 week
[4] = system: Hh-dependent hair growth; assay: Hh-dependent hair regrowth after depilation; type: in vivo, mouse; conditions: C57BL female mice, topical 30 µl of 0.5 mM daily for 2 weeks
Procedure, shortened: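 Eight-week-old female C57BL/6 mice in telogen phase had the dorsum shaved. The lower half of the shaved area was depilated with Nair for 2 min and rinsed with water. Test compound in 95% acetone/5% DMSO, or vehicle alone, was applied topically to the depilated skin. Brief 3% isoflurane anaesthesia was used for all procedures. Five mice per group; hair regrowth assessed at 2 weeks.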

[5] = system: Smo-633 receptor and βarr2-GFP; assay: Smo/βarr2-GFP translocation primary high-throughput confocal imaging assay; type: cell-based; conditions: U2OS cells stably expressing Smo-633 and βarr2-GFP; 5 µM, 6 hours
[6] = target: vasopressin2 receptor (V2R) (Homo sapiens, UniProt P30518); assay: V2R/βarr2-GFP aggregation control assay; type: cell-based; conditions: arginine vasopressin stimulated cells; Supplementary Figure 3
[7] = system: Shh-induced Gli reporter activity; conditions: 1 µM concentration; cited from earlier work

wild-type Smo, sequence (Q99835 28-787): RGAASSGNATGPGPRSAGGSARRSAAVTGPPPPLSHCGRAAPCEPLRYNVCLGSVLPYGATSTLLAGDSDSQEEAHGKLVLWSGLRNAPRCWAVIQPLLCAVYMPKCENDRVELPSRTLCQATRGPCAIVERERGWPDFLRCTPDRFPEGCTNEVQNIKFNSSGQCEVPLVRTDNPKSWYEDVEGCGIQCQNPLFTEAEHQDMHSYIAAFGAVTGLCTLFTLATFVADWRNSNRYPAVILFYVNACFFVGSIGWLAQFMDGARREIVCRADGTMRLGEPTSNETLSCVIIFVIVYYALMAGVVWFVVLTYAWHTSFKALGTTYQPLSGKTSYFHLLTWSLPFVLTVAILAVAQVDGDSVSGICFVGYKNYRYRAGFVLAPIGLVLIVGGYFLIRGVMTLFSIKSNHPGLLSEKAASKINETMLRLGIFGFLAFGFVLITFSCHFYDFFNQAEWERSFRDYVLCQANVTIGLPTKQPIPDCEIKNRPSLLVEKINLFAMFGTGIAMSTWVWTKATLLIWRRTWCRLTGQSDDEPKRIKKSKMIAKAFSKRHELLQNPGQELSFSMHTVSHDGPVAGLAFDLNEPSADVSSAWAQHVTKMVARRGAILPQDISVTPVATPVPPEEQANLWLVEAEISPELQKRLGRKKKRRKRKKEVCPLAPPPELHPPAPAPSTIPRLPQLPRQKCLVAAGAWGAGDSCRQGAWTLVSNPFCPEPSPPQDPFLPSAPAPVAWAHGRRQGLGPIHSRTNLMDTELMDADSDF
Smo-D473H mutant receptor, sequence (Q99835 28-787 D473H): as the sequence (Q99835 28-787) above, with D446H counted along it
vasopressin2 receptor (V2R), sequence (P30518 whole entry, species assumed): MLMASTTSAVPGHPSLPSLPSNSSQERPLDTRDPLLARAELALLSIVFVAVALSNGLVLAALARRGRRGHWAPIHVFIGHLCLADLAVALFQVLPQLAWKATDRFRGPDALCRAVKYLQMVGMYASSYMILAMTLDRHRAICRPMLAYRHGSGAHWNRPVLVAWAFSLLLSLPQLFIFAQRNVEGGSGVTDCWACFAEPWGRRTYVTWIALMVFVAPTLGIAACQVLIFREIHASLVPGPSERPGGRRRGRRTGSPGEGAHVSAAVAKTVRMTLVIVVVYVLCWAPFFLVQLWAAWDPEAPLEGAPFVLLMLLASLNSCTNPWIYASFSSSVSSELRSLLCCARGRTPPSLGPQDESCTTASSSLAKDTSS

SMILES | displacement of [3H]-cyclopamine from Smo-D473H [1] | displacement of [3H]-cyclopamine from wild-type Smo [2] | activity after storage in solution [3] | right shift in affinity, SmoD473H versus wild-type Smo ([1]; ratio of Ki mutant / wild-type) | Hh-induced hair growth [4] | inhibition of intracellular βarr2-GFP aggregation [5] | aggregation of V2R and βarr2-GFP [6] | inhibition of Gli-reporter activity at 1 µM [7] | binding affinity to the mutant receptor (Ki not determinable) ([1]; Smo-D473H, up to 10 uM)
CS(=O)(=O)c1ccc(C(=O)Nc2ccc(Cl)c(-c3ccccn3)c2)c(Cl)c1 [GDC-0449, Vismodegib] | only partially displaced | completely displaced | – | – | – | – | – | – | –
O=C(NC1CCN(Cc2ccc(N3CCC(NC(=O)c4cccc(-c5cccnc5)c4)CC3)nc2)CC1)c1cccc(-c2cccnc2)c1 [Compound A8] | completely displace | completely displaced | retained activity | approximately 13 fold | largely inhibited | confirmed | not inhibited | – | –
CC1=C2C[C@H]3[C@@H](CC=C4C[C@@H](O)CC[C@@]43C)[C@@H]2CC[C@]12O[C@@H]1C[C@H](C)CN[C@H]1[C@H]2C [cyclopamine] | completely displace | completely displaced | – | – | – | inhibits the aggregation of βarr2-GFP | – | strong inhibition | –
Cc1c(C(=O)Nc2ccc(N3C[C@@H](C)O[C@@H](C)C3)nc2)cccc1-c1ccc(OC(F)(F)F)cc1 [LDE-225, Erismodegib] | largely ineffective | completely displaced | – | – | – | – | – | – | too weak
